Laboratory results from ChEMBL document CHEMBL1629431, “Synthesis and antitumor activity of some 2, 3-disubstituted quinazolin-4(3H)-ones and 4, 6- disubstituted- 1, 2, 3, 4-tetrahydroquinazolin-2H-ones” (2010).

Columns and labels:
Format in all cases: functional
CAKI-1 = experiment: Growth inhibition of human Caki1 cells at 10 uM after 48 hrs by coulter counter method; details: CAKI-1, 48 h, read-out: GI
Procedure, shortened: (§1)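 Single high-dose NCI 60-cell-line panel screen across nine tumor subpanels. Test solutions (0.2 mL) were added in duplicate to wells holding 1.8 mL of culture at 6 × 10⁴ cells/mL. Controls got PBS and DMSO at identical dilutions. Incubation was 48 h at 37 °C in humidified 5% CO₂. Cells were diluted 10-fold in saline, Coulter-counted and dilution-corrected. Results were expressed as percent growth inhibition versus control.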

NCI-H23 = experiment: Growth inhibition of human NCI-H23 cells at 10 uM after 48 hrs by coulter counter method; details: NCI-H23, 48 h, read-out: GI; procedure, shortened: as §1
HOP-92 = experiment: Growth inhibition of human HOP92 cells at 10 uM after 48 hrs by coulter counter method; details: HOP-92, 48 h, read-out: GI; procedure, shortened: as §1
CCRF-CEM = experiment: Growth inhibition of human CCRF-CEM cells at 10 uM after 48 hrs by coulter counter method; details: read-out: GI; procedure, shortened: as §1
HL-60(TB) = experiment: Growth inhibition of human HL-60(TB) cells at 10 uM after 48 hrs by coulter counter method; details: HL-60, 48 h, read-out: GI
Procedure, shortened: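 Part of the NCI 60-cell-line single-high-dose panel. Cells were seeded at 6 × 10⁴ cells/mL with test solution in duplicate wells, alongside PBS/DMSO controls at identical dilutions. Plates were held 48 h at 37 °C in a humidified 5% CO₂ incubator. Cells were then diluted 10-fold in saline and counted by Coulter counter, with counts corrected for dilution. Results are percent growth of treated cells, reported as GI %.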

U-251 = experiment: Growth inhibition of human U251 cells at 10 uM after 48 hrs by coulter counter method; details: U-251, 48 h, read-out: GI; procedure, shortened: as §1
OVCAR-4 = experiment: Growth inhibition of human OVCAR4 cells at 10 uM after 48 hrs by coulter counter method; details: OVCAR-4, 48 h, read-out: GI; procedure, shortened: as §1
HCT-116 = experiment: Growth inhibition of human HCT116 cells at 10 uM after 48 hrs by coulter counter method; details: HCT-116, 48 h, read-out: GI; procedure, shortened: as §1
MCF7 = experiment: Growth inhibition of human MCF7 cells at 10 uM after 48 hrs by coulter counter method; details: MCF7, 48 h, read-out: GI; procedure, shortened: as §1
UO-31 = experiment: Growth inhibition of human UO31 cells at 10 uM after 48 hrs by coulter counter method; details: UO-31, 48 h, read-out: GI; procedure, shortened: as §1
BT-549 = experiment: Growth inhibition of human BT549 cells at 10 uM after 48 hrs by coulter counter method; details: BT-549, 48 h, read-out: GI; procedure, shortened: as §1
[1] = Growth inhibition of human Hs 578T cells at 10 uM after 48 hrs by coulter counter method; details: read-out: GI; procedure, shortened: as §1
SN12C = experiment: Growth inhibition of human SN12C cells at 10 uM after 48 hrs by coulter counter method; details: read-out: GI; procedure, shortened: as §1
HT-29 = experiment: Growth inhibition of human HT-29 cells at 10 uM after 48 hrs by coulter counter method; details: HT-29, 48 h, read-out: GI; procedure, shortened: as §1
SK-MEL-28 = experiment: Growth inhibition of human SK-MEL-28 cells at 10 uM after 48 hrs by coulter counter method; details: SK-MEL-28, 48 h, read-out: GI; procedure, shortened: as §1
MDA-MB-468 = experiment: Growth inhibition of human MDA-MB-468 cells at 10 uM after 48 hrs by coulter counter method; details: MDA-MB-468, 48 h, read-out: GI; procedure, shortened: as §1
A549 = experiment: Growth inhibition of human A549 cells at 10 uM after 48 hrs by coulter counter method; details: A549, 48 h, read-out: GI; procedure, shortened: as §1
T47D = experiment: Growth inhibition of human T47D cells at 10 uM after 48 hrs by coulter counter method; details: read-out: GI; procedure, shortened: as §1
NCI-H226 = experiment: Growth inhibition of human NCI-H226 cells at 10 uM after 48 hrs by coulter counter method; details: NCI-H226, 48 h, read-out: GI; procedure, shortened: as §1
M14 = experiment: Growth inhibition of human M14 cells at 10 uM after 48 hrs by coulter counter method; details: M14, 48 h, read-out: GI; procedure, shortened: as §1
K562 = experiment: Growth inhibition of human K562 cells at 10 uM after 48 hrs by coulter counter method; details: K562, 48 h, read-out: GI; procedure, shortened: as §1
SF-268 = experiment: Growth inhibition of human SF268 cells at 10 uM after 48 hrs by coulter counter method; details: SF-268, 48 h, read-out: GI; procedure, shortened: as §1
MDA-MB-231 = experiment: Growth inhibition of human MDA-MB-231 cells at 10 uM after 48 hrs by coulter counter method; details: MDA-MB-231, 48 h, read-out: GI; procedure, shortened: as §1
SF-539 = experiment: Growth inhibition of human SF539 cells at 10 uM after 48 hrs by coulter counter method; details: SF-539, 48 h, read-out: GI; procedure, shortened: as §1
786-0 = experiment: Growth inhibition of human 786-0 cells at 10 uM after 48 hrs by coulter counter method; details: 786-0, 48 h, read-out: GI; procedure, shortened: as §1
SNB-75 = experiment: Growth inhibition of human SNB75 cells at 10 uM after 48 hrs by coulter counter method; details: SNB-75, 48 h, read-out: GI; procedure, shortened: as §1
SK-OV-3 = experiment: Growth inhibition of human SKOV3 cells at 10 uM after 48 hrs by coulter counter method; details: SK-OV-3, 48 h, read-out: GI; procedure, shortened: as §1
UACC-62 = experiment: Growth inhibition of human UACC62 cells at 10 uM after 48 hrs by coulter counter method; details: UACC-62, 48 h, read-out: GI; procedure, shortened: as §1
COLO 205 = experiment: Growth inhibition of human COLO205 cells at 10 uM after 48 hrs by coulter counter method; details: COLO 205, 48 h, read-out: GI; procedure, shortened: as §1
SK-MEL-2 = experiment: Growth inhibition of human SK-MEL-2 cells at 10 uM after 48 hrs by coulter counter method; details: SK-MEL-2, 48 h, read-out: GI; procedure, shortened: as §1
NCI-H522 = experiment: Growth inhibition of human NCI-H522 cells at 10 uM after 48 hrs by coulter counter method; details: NCI-H522, 48 h, read-out: GI; procedure, shortened: as §1
OVCAR-8 = experiment: Growth inhibition of human OVCAR8 cells at 10 uM after 48 hrs by coulter counter method; details: OVCAR-8, 48 h, read-out: GI; procedure, shortened: as §1
PC-3 = experiment: Growth inhibition of human PC3 cells at 10 uM after 48 hrs by coulter counter method; details: PC-3, 48 h, read-out: GI; procedure, shortened: as §1
KM12 = experiment: Growth inhibition of human KM12 cells at 10 uM after 48 hrs by coulter counter method; details: KM12, 48 h, read-out: GI; procedure, shortened: as §1
IGROV-1 = experiment: Growth inhibition of human IGROV1 cells at 10 uM after 48 hrs by coulter counter method; details: IGROV-1, 48 h, read-out: GI; procedure, shortened: as §1
MOLT-4 = experiment: Growth inhibition of human MOLT4 cells at 10 uM after 48 hrs by coulter counter method; details: MOLT-4, 48 h, read-out: GI; procedure, shortened: as §1
SR = experiment: Growth inhibition of human SR cells at 10 uM after 48 hrs by coulter counter method; details: read-out: GI; procedure, shortened: as §1

Row | Compound | inhibition of growth at 10 µM (CAKI-1) [%] | inhibition of growth at 10 µM (NCI-H23) [%] | inhibition of growth at 10 µM (HOP-92) [%] | inhibition of growth at 10 µM (CCRF-CEM) [%] | inhibition of growth at 10 µM (HL-60(TB)) [%] | inhibition of growth at 10 µM (U-251) [%] | inhibition of growth at 10 µM (OVCAR-4) [%] | inhibition of growth at 10 µM (HCT-116) [%] | inhibition of growth at 10 µM (MCF7) [%] | inhibition of growth at 10 µM (UO-31) [%] | inhibition of growth at 10 µM (BT-549) [%] | inhibition of growth at 10 µM [1] [%] | inhibition of growth at 10 µM (SN12C) [%] | inhibition of growth at 10 µM (HT-29) [%] | inhibition of growth at 10 µM (SK-MEL-28) [%] | inhibition of growth at 10 µM (MDA-MB-468) [%] | inhibition of growth at 10 µM (A549) [%] | inhibition of growth at 10 µM (T47D) [%] | inhibition of growth at 10 µM (NCI-H226) [%] | inhibition of growth at 10 µM (M14) [%] | further results
1 | CCn1c(-n2ccnc2)nc2ccccc2c1=O | 46.3 | 30 | 30 | 30 | 30 | 30 | 30 | 30 | 30 | 30 | 30 | 30 | 30 | 30 | 30 | 30 | 30 | 30 | 30 | 30 | inhibition of growth at 10 µM (K562): 37.9%; inhibition of growth at 10 µM (SF-268): 30%; inhibition of growth at 10 µM (MDA-MB-231): 30%; inhibition of growth at 10 µM (SF-539): 30%; inhibition of growth at 10 µM (786-0): 30%; inhibition of growth at 10 µM (SNB-75): 30%; inhibition of growth at 10 µM (SK-OV-3): 30%; inhibition of growth at 10 µM (UACC-62): 30%; inhibition of growth at 10 µM (COLO 205): 30%; inhibition of growth at 10 µM (SK-MEL-2): 30%; inhibition of growth at 10 µM (NCI-H522): 30%; inhibition of growth at 10 µM (OVCAR-8): 30%; inhibition of growth at 10 µM (PC-3): 30%; inhibition of growth at 10 µM (KM12): 30%
2 | NS(=O)(=O)c1ccc(Nc2nc3ccccc3c(=O)n2-c2ccc(Cl)cc2)cc1 | 30 | 30 | 30 | 30 | 30 | 30 | 30 | 33.6 | 30 | 30 | 30 | 30 | 30 | 30 | 30 | 30 | 30 | 30 | 30 | 30 | inhibition of growth at 10 µM (K562): 34.3%; inhibition of growth at 10 µM (SF-268): 30%; inhibition of growth at 10 µM (MDA-MB-231): 30%; inhibition of growth at 10 µM (IGROV-1): 30%; inhibition of growth at 10 µM (SF-539): 30%; inhibition of growth at 10 µM (786-0): 30%; inhibition of growth at 10 µM (SNB-75): 30%; inhibition of growth at 10 µM (SK-OV-3): 30%; inhibition of growth at 10 µM (UACC-62): 30%; inhibition of growth at 10 µM (MOLT-4): 38.1%; inhibition of growth at 10 µM (COLO 205): 30%; inhibition of growth at 10 µM (SR): 30.2%; inhibition of growth at 10 µM (SK-MEL-2): 30%; inhibition of growth at 10 µM (NCI-H522): 30%; inhibition of growth at 10 µM (OVCAR-8): 30%; inhibition of growth at 10 µM (PC-3): 30%; inhibition of growth at 10 µM (KM12): 30%
3 | COc1ccc(-n2c(Nc3ccc(S(N)(=O)=O)cc3)nc3ccccc3c2=O)cc1 | 30 | 30 | 30 | 30 | 30 | 30 | 30 | 36.7 | 30 | 30 | 30 | 30 | 30 | 30 | 30 | 37.5 | 30 | 30 | 30 | 30 | inhibition of growth at 10 µM (K562): 47.1%; inhibition of growth at 10 µM (SF-268): 30%; inhibition of growth at 10 µM (MDA-MB-231): 30%; inhibition of growth at 10 µM (IGROV-1): 30%; inhibition of growth at 10 µM (SF-539): 30%; inhibition of growth at 10 µM (786-0): 30%; inhibition of growth at 10 µM (SNB-75): 30%; inhibition of growth at 10 µM (SK-OV-3): 30%; inhibition of growth at 10 µM (UACC-62): 30%; inhibition of growth at 10 µM (MOLT-4): 30%; inhibition of growth at 10 µM (COLO 205): 30%; inhibition of growth at 10 µM (SR): 30%; inhibition of growth at 10 µM (SK-MEL-2): 30%; inhibition of growth at 10 µM (NCI-H522): 30%; inhibition of growth at 10 µM (OVCAR-8): 30%; inhibition of growth at 10 µM (PC-3): 30%; inhibition of growth at 10 µM (KM12): 30%
